What was measured:
CYP2C9 [1] = molecular target: T1, CYP2C9 (Homo sapiens, UniProt P11712); assay: (§1) Reversible inhibition of CYP2C9 in human liver microsomes at 10 uM after 20 mins by in presence of NADPH LC-MS/MS analysis; format: ADME; conditions: liver microsomes
[2] = Clearance in Sprague-Dawley rat plasma at 1 mg/kg, iv by UPLC-MS/MS analysis; format: ADME, organism-based
Method in brief: (§2)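 Male Sprague-Dawley rats (180-220 g) were fasted overnight with free access to water. Dosing was intravenous (n=2) or oral at 6 mg/kg (n=3). Heparinized blood was drawn from 0 to 1440 min. Plasma was frozen at -20°C, then precipitated with acetonitrile containing internal standard, centrifuged and analysed by UPLC-MS/MS.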

CYP2C19 [3] = molecular target: T2, CYP2C19 (Homo sapiens, UniProt P33261); assay: Time dependent irreversible inhibition of CYP2C19 in human liver microsomes at 10 uM preincubated with compound followed by NADPH addition by LC-MS/MS analysis; format: ADME
Method in brief: (§3)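 HLM (0.2 mg/ml) with 10 µM compound were preincubated 0, 5, 10 or 20 min at 37°C with 1 mM NADPH or PBS. Substrate cocktail (halved concentrations) plus NADPH was then added for 10 min. Metabolites were measured by LC-MS/MS. Kobs is the slope of relative activity versus preincubation time.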

[4] = Intrinsic clearance in human liver microsomes assessed per mg protein at 1 uM preincubated for 5 mins followed by NADPH addition measured after 5 to 30 mins by LC-MS/MS analysis; format: ADME, microsome; conditions: read-out: CLH
Method in brief: (§4)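 Microsomes (0.5 mg/ml) with 1 µM compound were preincubated 5 min at 37°C in 100 mM phosphate buffer pH 7.4, then started with 1 mM NADPH. Samples were taken at 0, 5, 10 and 30 min, quenched with acetonitrile/tinidazole and run by LC-MS/MS. CLint = k / microsomal protein concentration. Midazolam was the positive control.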

[5] = Intrinsic clearance in monkey liver microsomes assessed per mg protein at 1 uM preincubated for 5 mins followed by NADPH addition measured after 5 to 30 mins by LC-MS/MS analysis; conditions: liver microsomes; read-out: CLH
[6] = Intrinsic clearance in rat liver microsomes assessed per mg protein at 1 uM preincubated for 5 mins followed by NADPH addition measured after 5 to 30 mins by LC-MS/MS analysis; format: ADME, microsome; conditions: read-out: CLH; method in brief: as §4
CYP1A2 [7] = molecular target: T3, CYP1A2 (Homo sapiens, UniProt P05177); assay: Reversible inhibition of CYP1A2 in human liver microsomes at 10 uM after 20 mins in presence of NADPH by LC-MS/MS analysis; format: ADME
T3 sequence (P05177 whole entry): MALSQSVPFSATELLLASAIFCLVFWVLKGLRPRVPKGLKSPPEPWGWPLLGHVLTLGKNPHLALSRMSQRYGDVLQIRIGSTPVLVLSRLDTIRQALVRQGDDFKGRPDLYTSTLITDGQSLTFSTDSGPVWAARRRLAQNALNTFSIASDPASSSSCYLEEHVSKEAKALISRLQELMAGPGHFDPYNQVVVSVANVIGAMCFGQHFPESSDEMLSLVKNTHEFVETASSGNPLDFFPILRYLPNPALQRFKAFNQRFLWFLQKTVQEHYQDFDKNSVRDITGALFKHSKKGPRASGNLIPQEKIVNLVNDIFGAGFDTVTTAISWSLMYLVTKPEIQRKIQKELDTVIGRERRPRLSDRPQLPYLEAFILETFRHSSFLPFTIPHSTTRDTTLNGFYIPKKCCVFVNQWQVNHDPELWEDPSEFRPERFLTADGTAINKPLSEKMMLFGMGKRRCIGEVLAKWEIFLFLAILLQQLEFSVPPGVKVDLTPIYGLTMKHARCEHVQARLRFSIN

[8] = Volume of distribution at steady state in Sprague-Dawley rat plasma at 1 mg/kg, iv by UPLC-MS/MS analysis; format: ADME, organism-based; conditions: read-out: Vdss
Method in brief: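 Male Sprague-Dawley rats (180-220 g), fasted overnight with water available, dosed iv (n=2). Blood on heparin collected from 0 to 1440 min. Plasma obtained by centrifugation and stored at -20°C. Proteins precipitated with acetonitrile containing internal standard, then UPLC-MS/MS. Vss taken from the iv data.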

[9] = Drug recovery in monkey liver microsomes at 1 uM measured after 30 mins by LC-MS/MS analysis
[10] = Cmax in Sprague-Dawley rat plasma at 6 mg/kg, po by UPLC-MS/MS analysis; format: ADME, organism-based; design: dose 6 mg/kg, route oral; method in brief: as §2
CYP3A4 [11] = molecular target: T4, CYP3A4 (Homo sapiens, UniProt P08684); assay: (§5) Reversible inhibition of CYP3A4 in human liver microsomes at 10 uM after 20 mins in presence of NADPH by LC-MS/MS analysis; format: ADME; conditions: liver microsomes
SNU-5 = assay: Growth inhibition of human SNU5 cells after 72 hrs by CCK-8 assay; format: functional, cell-based; conditions: Homo sapiens, SNU-5, 72 h
CYP1A2 [12] = molecular target: T3, CYP1A2; assay: (§6) Time dependent irreversible inhibition of CYP1A2 in human liver microsomes at 10 uM preincubated with compound followed by NADPH addition by LC-MS/MS analysis; format: ADME; conditions: liver microsomes; method in brief: as §3
CYP2C9 [13] = molecular target: T1, CYP2C9; assay: (§7) Time dependent irreversible inhibition of CYP2C9 in human liver microsomes at 10 uM preincubated with compound followed by NADPH addition by LC-MS/MS analysis; format: ADME; conditions: liver microsomes; method in brief: as §3
CYP2C19 [14] = molecular target: T2, CYP2C19; assay: (§8) Reversible inhibition of CYP2C19 in human liver microsomes at 10 uM after 20 mins in presence of NADPH by LC-MS/MS analysis; format: ADME; conditions: liver microsomes
NCI-H1993 = assay: Growth inhibition of human NCI-H1993 cells after 72 hrs by CCK-8 assay; format: functional, cell-based; conditions: Homo sapiens, NCI-H1993, 72 h
CYP2D6 [15] = molecular target: T5, CYP2D6 (Homo sapiens, UniProt P10635); assay: (§9) Time dependent irreversible inhibition of CYP2D6 in human liver microsomes at 10 uM preincubated with compound followed by NADPH addition by LC-MS/MS analysis; format: ADME; conditions: liver microsomes; method in brief: as §3
[16] = Oral bioavailability in Sprague-Dawley rat plasma at 6 mg/kg by UPLC-MS/MS analysis; format: ADME, organism-based; conditions: Sprague-Dawley, plasma; method in brief: as §2
[17] = AUC (0 to 24 hrs) in Sprague-Dawley rat plasma at 6 mg/kg, po by UPLC-MS/MS analysis; format: ADME, organism-based; design: dose 6 mg/kg, time < 24 hr, route oral; method in brief: as §2
CYP2D6 [18] = molecular target: T5, CYP2D6; assay: (§10) Reversible inhibition of CYP2D6 in human liver microsomes at 10 uM after 20 mins in presence of NADPH by LC-MS/MS analysis; format: ADME; conditions: liver microsomes
[19] = (§11) Drug recovery in human liver microsomes at 1 uM measured after 30 mins by LC-MS/MS analysis; format: ADME, microsome; conditions: liver microsomes, read-out: Drug recovery
Method in brief: (§12)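 Liver microsomes (0.5 mg/ml) were incubated with 1 µM compound at 37°C in 100 mM phosphate buffer pH 7.4 without NADPH for 30 min. Reactions were quenched with acetonitrile/tinidazole internal standard and analysed by LC-MS/MS. Recovery (%) was taken from the compound/internal standard peak area ratio.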

[20] = (§13) Drug recovery in rat liver microsomes at 1 uM measured after 30 mins by LC-MS/MS analysis; format: ADME, microsome; conditions: liver microsomes, read-out: Drug recovery
[21] = Half life in Sprague-Dawley rat plasma at 1 mg/kg, iv by UPLC-MS/MS analysis; format: ADME, organism-based; method in brief: as §2
CYP3A4 [22] = molecular target: T4, CYP3A4; assay: (§14) Time dependent irreversible inhibition of CYP3A4 in human liver microsomes at 10 uM preincubated with compound followed by NADPH addition by LC-MS/MS analysis; format: ADME; conditions: liver microsomes; method in brief: as §3
Cytochrome P450 1A2 = Cytochrome P450 1A2 (Homo sapiens, UniProt P05177); assay: as §6; format: ADME; conditions: microsomes, 10 µM; method in brief: as §3
Cytochrome P450 2C9 [23] = molecular target: T6, Cytochrome P450 2C9 (Homo sapiens, UniProt P11712); assay: as §7; format: ADME; conditions: microsomes, 10 µM; method in brief: as §3
Cytochrome P450 2D6 [24] = molecular target: T7, Cytochrome P450 2D6 (Homo sapiens, UniProt P10635); assay: as §9; format: ADME; conditions: microsomes, 10 µM; method in brief: as §3
Liver [25] = assay: as §13; format: ADME, microsome; conditions: microsomes, 0.5 h, 1 µM
Cytochrome P450 3A4 [26] = molecular target: T8, Cytochrome P450 3A4 (Homo sapiens, UniProt P08684); assay: as §14; format: ADME; conditions: microsomes, 10 µM; method in brief: as §3
Liver [27] = assay: as §11; format: ADME, microsome; conditions: microsomes, 0.5 h, 1 µM; method in brief: as §12
Cytochrome P450 2C9 [28] = molecular target: T6, Cytochrome P450 2C9; assay: as §1; format: ADME; conditions: microsomes, 20 min, 10 µM
Cytochrome P450 3A4 [29] = molecular target: T8, Cytochrome P450 3A4; assay: as §5; format: ADME; conditions: microsomes, 20 min, 10 µM
Cytochrome P450 2C19 = Cytochrome P450 2C19 (Homo sapiens, UniProt P33261); assay: as §8; format: ADME; conditions: microsomes, 20 min, 10 µM
Cytochrome P450 2D6 [30] = molecular target: T7, Cytochrome P450 2D6; assay: as §10; format: ADME; conditions: microsomes, 20 min, 10 µM

T4 sequence (P08684 whole entry): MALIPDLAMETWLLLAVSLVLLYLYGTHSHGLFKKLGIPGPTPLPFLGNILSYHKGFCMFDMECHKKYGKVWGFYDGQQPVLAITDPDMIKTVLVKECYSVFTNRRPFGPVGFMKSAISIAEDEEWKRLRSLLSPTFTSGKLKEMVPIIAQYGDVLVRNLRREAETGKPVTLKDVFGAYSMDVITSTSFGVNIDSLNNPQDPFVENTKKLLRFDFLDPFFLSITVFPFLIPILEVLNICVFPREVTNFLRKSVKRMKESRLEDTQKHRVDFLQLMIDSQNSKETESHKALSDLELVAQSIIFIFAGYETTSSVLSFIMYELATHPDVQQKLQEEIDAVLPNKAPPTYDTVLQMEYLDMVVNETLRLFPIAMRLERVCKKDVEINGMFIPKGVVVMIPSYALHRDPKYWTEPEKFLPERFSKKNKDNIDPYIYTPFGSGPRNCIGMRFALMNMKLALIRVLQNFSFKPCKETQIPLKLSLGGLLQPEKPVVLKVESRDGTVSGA
T1 sequence (P11712 whole entry): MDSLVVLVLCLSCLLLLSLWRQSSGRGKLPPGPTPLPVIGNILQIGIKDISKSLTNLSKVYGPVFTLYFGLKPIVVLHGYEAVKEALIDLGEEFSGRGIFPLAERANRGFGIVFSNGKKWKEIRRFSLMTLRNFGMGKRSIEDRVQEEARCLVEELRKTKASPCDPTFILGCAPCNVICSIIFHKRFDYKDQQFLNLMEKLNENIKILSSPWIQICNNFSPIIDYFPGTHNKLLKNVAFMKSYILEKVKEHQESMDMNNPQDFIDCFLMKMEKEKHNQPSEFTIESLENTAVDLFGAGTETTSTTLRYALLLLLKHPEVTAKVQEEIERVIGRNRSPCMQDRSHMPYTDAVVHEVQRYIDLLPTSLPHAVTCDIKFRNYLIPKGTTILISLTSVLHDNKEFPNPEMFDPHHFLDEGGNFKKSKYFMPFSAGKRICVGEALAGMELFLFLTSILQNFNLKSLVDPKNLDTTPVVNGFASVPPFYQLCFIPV
T5 sequence (P10635 whole entry): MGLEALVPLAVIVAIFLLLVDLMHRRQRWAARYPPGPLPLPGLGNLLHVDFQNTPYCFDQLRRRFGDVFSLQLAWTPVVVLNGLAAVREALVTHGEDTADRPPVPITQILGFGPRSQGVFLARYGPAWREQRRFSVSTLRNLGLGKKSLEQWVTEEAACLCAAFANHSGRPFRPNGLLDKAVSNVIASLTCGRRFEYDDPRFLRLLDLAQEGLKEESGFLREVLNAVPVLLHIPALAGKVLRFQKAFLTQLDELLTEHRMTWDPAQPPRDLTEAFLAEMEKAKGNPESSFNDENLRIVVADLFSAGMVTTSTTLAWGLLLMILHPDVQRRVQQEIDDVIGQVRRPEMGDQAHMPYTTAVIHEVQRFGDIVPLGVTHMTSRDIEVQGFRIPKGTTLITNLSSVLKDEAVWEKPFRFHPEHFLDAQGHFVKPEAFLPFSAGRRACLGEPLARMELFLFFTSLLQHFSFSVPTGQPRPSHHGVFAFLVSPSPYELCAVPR
T2 sequence (P33261 whole entry): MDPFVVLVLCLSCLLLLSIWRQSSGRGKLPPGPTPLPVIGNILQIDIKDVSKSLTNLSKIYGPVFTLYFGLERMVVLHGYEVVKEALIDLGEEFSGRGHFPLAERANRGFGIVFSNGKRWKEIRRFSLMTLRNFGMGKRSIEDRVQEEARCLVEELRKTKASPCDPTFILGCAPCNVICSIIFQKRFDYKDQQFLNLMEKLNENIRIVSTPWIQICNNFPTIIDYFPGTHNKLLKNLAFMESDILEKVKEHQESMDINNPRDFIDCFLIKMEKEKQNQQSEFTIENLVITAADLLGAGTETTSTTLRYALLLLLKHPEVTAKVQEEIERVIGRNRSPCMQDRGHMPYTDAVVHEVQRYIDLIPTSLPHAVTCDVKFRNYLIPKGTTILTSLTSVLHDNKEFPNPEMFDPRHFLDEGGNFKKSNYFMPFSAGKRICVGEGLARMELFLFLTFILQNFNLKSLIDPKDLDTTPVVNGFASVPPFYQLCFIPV
T8 sequence (P08684 whole entry): as the sequence (P08684 whole entry) above
T6 sequence (P11712 whole entry): as the sequence (P11712 whole entry) above
T7 sequence (P10635 whole entry): as the sequence (P10635 whole entry) above
Cytochrome P450 2C19, sequence (P33261 whole entry): as the sequence (P33261 whole entry) above

Row | SMILES | inhibition at 20 min, 10 µM (CYP2C9 [1]) | inhibition at 10 µM (CYP2C19 [3]) | microsomal CLint at 1 µM [4] | microsomal CLint at 1 µM [5] | microsomal CLint at 1 µM [6] | inhibition at 20 min, 10 µM (CYP1A2 [7]) | remaining at 0.5 h, 1 µM [9] | inhibition at 20 min, 10 µM (CYP3A4 [11]) | IC50 (SNU-5) | inhibition at 10 µM (CYP1A2 [12]) | inhibition at 10 µM (CYP2C9 [13]) | inhibition at 20 min, 10 µM (CYP2C19 [14]) | IC50 (NCI-H1993) | inhibition at 10 µM (CYP2D6 [15]) | inhibition at 20 min, 10 µM (CYP2D6 [18]) | remaining at 0.5 h, 1 µM [19] | remaining at 0.5 h, 1 µM [20] | inhibition at 10 µM (CYP3A4 [22]) | other results
1 | CC(c1cc2cc(-c3cnn(C)c3)cnc2cc1F)n1nnc2ncc(-c3ccc(C(N)=O)c(F)c3)nc21 (stereo not given) | < 50% | < 50% | 2 µL/min/mg | 6 µL/min/mg | 1 µL/min/mg | < 50% | 103% | < 50% | 0.6 nM | < 50% | < 50% | < 50% | 0.9 nM | < 50% | < 50% | 120% | 115% | < 50% | clearance [2]: 9.33 mL/min/kg; Vd [8]: 2 L/kg; Cmax [10]: 98.9 ng/mL; bioavailability [16]: 8.2%; AUC(0-t) at 24 h [17]: 879 ng·h/mL; half-life [21]: 3.2 h
2 | CC(c1ccc2ncc(-c3cnn(C)c3)cc2c1)n1nnc2ncc(-c3ccc(C(N)=O)c(F)c3)nc21 (stereo not given) | < 50% |  | 3 µL/min/mg | 30 µL/min/mg | 10 µL/min/mg | < 50% | 98% | < 50% | 0.7 nM |  |  | < 50% | 0.9 nM |  | < 50% | 120% |  |  | TDI (Cytochrome P450 1A2): Active; TDI (Cytochrome P450 2C9 [23]): Active; TDI (Cytochrome P450 2D6 [24]): Active; Drug recovery (Liver [25]): 128%; TDI (Cytochrome P450 3A4 [26]): Active
3 | CC(c1ccc2ncc(-c3cnn(C)c3)cc2c1)n1nnc2ncc(-c3cnn(C)c3)nc21 (stereo not given) |  |  | 12 µL/min/mg | 42 µL/min/mg | 22 µL/min/mg |  | 79% |  | 0.5 nM |  |  |  |  |  |  |  | 115% |  | Drug recovery (Liver [27]): 123%
4 | CC(c1c(F)cc2ncc(-c3cnn(C)c3)cc2c1F)n1nnc2ncc(-c3ccncc3)nc21 (stereo not given) |  | < 50% | 9 µL/min/mg | 106 µL/min/mg | 26 µL/min/mg |  | 99% |  | 1.2 nM | < 50% | < 50% |  | 0.2 nM | < 50% |  | 101% | 98% | < 50% | inhibition (INH) (Cytochrome P450 2C9 [28]): Active; inhibition (INH) (Cytochrome P450 3A4 [29]): Active; inhibition (INH) (Cytochrome P450 2C19): Active; inhibition (INH) (Cytochrome P450 2D6 [30]): Active
